# Screening data (PubChem)
# The list is not random: actives were taken first. Their share in the collection is about 3.7%.
# Kir21 inh – blocks the mouse Kir2.1 inward-rectifier potassium channel; P35561; HEK293-Kir2.1, FluxOR thallium flux fluorescence; active compounds read low; B-score at 10 µM; hit rate 0.85% among 310,000;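 active = fluorescence ratio B-score at or below minus 3 SD of library scores, with starting-brightness B-score within 2 SD, cut at about -4.2 in these data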;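 also: channel flux triggered by added potassium and thallium sulfate stimulus; B-score of peak minus minimum fluorescence over baseline after thallium stimulus; more negative B-score means stronger Kir2.1 block with less thallium influx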
# KCNQ1 act – potentiates or activates the human KCNQ1 potassium channel; P51787; CHO-K1 KCNQ1, thallium flux FluxOR fluorescence; active compounds read high; B-score at 10 µM; hit rate 0.35% among 310,000; AID 2648;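 active = fluorescence ratio B-score, a plate-corrected score, at least three library SD, with initial intensity B-score within 5 SD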
#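 Assay system: CHO-K1 cells stably expressing KCNQ1. Medium: assay buffer for compound exposure, DMSO matched across wells. Timing: 37 °C overnight plating, 90-min dark dye load, 20-min compound pretreatment. Signal: kinetic FluxOR fluorescence, 10 s baseline plus 110 s post-stimulus.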
# hERG protect – shields human hERG channel from block by proarrhythmic agents | Q12809 | CHO-hERG, FluxOR thallium flux, dofetilide IC70 present | activation (rescue from dofetilide block), less the hit threshold, % at 10 µM | hit rate 0.51% among 310,000 | AID 1511;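 active = activation above the mean of controls blocked by dofetilide plus 5 SD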;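 also: thallium influx through hERG after potassium depolarization seen as dye fluorescence rise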
# Target sequence (Q12809 whole entry, looked up): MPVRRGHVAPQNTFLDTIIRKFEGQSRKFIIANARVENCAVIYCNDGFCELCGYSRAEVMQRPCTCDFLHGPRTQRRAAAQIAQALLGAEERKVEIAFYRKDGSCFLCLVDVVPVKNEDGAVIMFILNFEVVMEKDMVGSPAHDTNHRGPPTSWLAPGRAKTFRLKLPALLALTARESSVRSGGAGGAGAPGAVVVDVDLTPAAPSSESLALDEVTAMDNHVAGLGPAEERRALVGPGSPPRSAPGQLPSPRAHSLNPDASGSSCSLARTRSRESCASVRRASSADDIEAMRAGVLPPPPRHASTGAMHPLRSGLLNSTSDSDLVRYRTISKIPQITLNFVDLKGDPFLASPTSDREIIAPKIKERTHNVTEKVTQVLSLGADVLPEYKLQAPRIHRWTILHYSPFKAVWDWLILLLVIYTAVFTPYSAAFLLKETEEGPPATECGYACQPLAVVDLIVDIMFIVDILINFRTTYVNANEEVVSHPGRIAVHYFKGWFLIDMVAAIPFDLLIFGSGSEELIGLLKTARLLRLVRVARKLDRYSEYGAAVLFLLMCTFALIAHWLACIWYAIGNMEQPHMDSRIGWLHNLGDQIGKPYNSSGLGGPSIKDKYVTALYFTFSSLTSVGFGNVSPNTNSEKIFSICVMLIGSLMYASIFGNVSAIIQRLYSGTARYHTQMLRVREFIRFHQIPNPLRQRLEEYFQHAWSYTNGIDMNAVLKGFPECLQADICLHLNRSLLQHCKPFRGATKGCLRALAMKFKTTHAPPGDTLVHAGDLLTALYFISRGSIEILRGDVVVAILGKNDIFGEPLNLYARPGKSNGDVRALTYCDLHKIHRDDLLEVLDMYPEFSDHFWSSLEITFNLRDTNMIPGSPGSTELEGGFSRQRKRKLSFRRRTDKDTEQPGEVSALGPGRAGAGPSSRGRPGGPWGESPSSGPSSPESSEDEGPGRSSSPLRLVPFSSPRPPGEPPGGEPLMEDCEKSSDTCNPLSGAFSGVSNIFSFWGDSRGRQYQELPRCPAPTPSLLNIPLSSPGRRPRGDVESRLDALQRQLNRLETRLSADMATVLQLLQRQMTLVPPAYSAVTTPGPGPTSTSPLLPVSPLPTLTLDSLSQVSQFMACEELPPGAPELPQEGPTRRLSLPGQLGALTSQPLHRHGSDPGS
# KCNQ1 block – inhibitors of human KCNQ1 potassium channel | P51787 | CHO-K1 KCNQ1, FluxOR thallium flux fluorescence; active compounds read high | B-score at 10 µM | hit rate 1.3% among 310,000 | AID 2642;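 active = compounds whose thallium flux B-score, printed positive for inhibition, exceeds three library SD while starting fluorescence stays within three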;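 also: channel opened by potassium depolarization with thallium stimulus after 20 min compound exposure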
# KCNK9 block – human KCNK9 channel inhibition. Q9NPC2. HEK293 KCNK9, FluxOR thallium flux fluorescence; active compounds read low. B-score at 10 µM. hit rate 1.2% among 310,000. AID 488922;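 active = ratio B-score over 3 SD below the library mean, with starting fluorescence within 5 SD of its mean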;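 also: negative B-score means less thallium flux so channel inhibition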
# KCNK3 block – human KCNK3 channel inhibition, primary screen | hit rate 0.84% among 340,000 | CHO-KCNK3 thallium flux, FluxOR fluorescence; active compounds read low | O14649 | B-score at 10 µM | AID 602410;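 active = B-score under library mean minus 4 SD, starting fluorescence ratio at most library mean plus 5 SD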;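 also: more negative B-score means stronger inhibition of thallium flux through KCNK3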
# KCNK9 inh conf – human KCNK9 inhibitor confirmation | hit rate 43% among 4,900 | shares compounds with KCNK9 block | inhibition, % at 10 µM | AID 492992 | HEK293 KCNK9 cells, FluxOR thallium flux fluorescence;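 active = thallium signal inhibited by more than 5 SD of the compound-free buffer control wells, on both duplicate plates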;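 also: 0% = assay buffer control wells without compound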
# Kir21 sel – selectivity of KCNK9 modulators against mouse Kir2.1 | hit rate 4% among 4,900 | shares compounds with KCNK9 block | Kir2.1 cells, FluxOR thallium flux fluorescence | AID 492993 | inhibition, % at 10 µM;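 active = thallium signal drop more than 5 SD beyond the mean of the no-compound control wells, seen in both duplicate plates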;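 also: signal is fluorescence rise after thallium addition divided by baseline fluorescence; plate controls were assay buffer only for no effect and full block by chlorpromazine control for full effect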
# KCNK9 uninduced – non-induced cell nonspecific activity of KCNK9 modulators; shares compounds with KCNK9 block; non-induced KCNK9-HEK293, FluxOR thallium flux; inhibition, % at 10 µM; hit rate 40% among 4,900; AID 492997;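 active = thallium signal drop beyond 5 SD of the untreated control mean, on both duplicate plates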;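 also: plate controls were buffer only IC0 wells for no effect and SID17386958 at its maximal inhibitory level for full effect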
# * marks the source's active call; other numbers are inactive results; i = inactive; x = no result shown.
SMILES,Kir21 inh,KCNQ1 act,hERG protect,KCNQ1 block,KCNK9 block,KCNK3 block,KCNK9 inh conf,Kir21 sel,KCNK9 uninduced
CCn1c2c(c3cc(OCC(C)C)ccc31)CCCC2=O,0.9,i,-3,i,i,i,i,i,i
CC(=O)Nc1ccccc1-c1nc2ccc(C(=O)N3CCN(c4cccc(C)c4)C(C)C3)cc2[nH]c1=O (stereo unspecified),0.69,i,-8,i,i,i,x,x,x
CCC1Oc2ccc(C)cc2N(CC(=O)N(Cc2ccc(C)o2)C2CCCC2)C1=O (stereo unspecified),-2.5,i,-18,i,i,i,i,i,34%*
O=C(NC(c1ccccc1)c1c(O)ccc2ccccc12)c1ccccc1Cl (stereo unspecified),0.05,i,-7,i,-10*,-9.4*,i,i,44%*
CSc1nc2ccccc2cc1/C=C(\C#N)c1ccccc1,0.69,i,-5,i,-13*,i,54%*,i,42%*
O=C(CCc1ccc(S(=O)(=O)NCc2ccccc2)cc1)NCc1cccnc1,-1.9,i,-5,i,i,i,x,x,x
O=C(NC(=S)N(CCO)Cc1ccccc1)c1ccc(F)cc1Cl,0.28,i,-4,i,i,i,x,x,x
Clc1ccc(C2[C@H]3CN(Cc4cccnc4)[C@H](c4ccccc4)C34CC2(c2ccccc2)C4)cn1 (stereo partly specified),-1.1,i,-6,i,-9.8*,i,30%*,i,35%*
COc1ccc(-c2n(Cc3ccccc3)c3ccccc3[n+]2Cc2ccccc2)cc1,-1.4,i,-11,8*,-11*,i,i,43%*,i
BrC(=C\c1ccccc1)/C=N/N1CCN(Cc2ccccc2)CC1,-0.19,i,-7,i,i,i,x,x,x
Cc1ccccc1C(=O)Nc1nnc(SC(C)C)s1,-2.2,i,-16,i,i,i,x,x,x
COC(=O)C1=C(C)N(Cc2ccccc2)C(=O)N[C@H]1c1cccc(F)c1,-1.1,i,-9,i,i,i,x,x,x
Cc1oc(-c2nc3ccccc3n2C)cc1C(=O)c1ccccc1,-0.99,i,-11,i,i,i,x,x,x
N#C/C(=C/c1ccc(N2CCCCCC2)o1)c1ccc(Cl)cc1,-3.8,i,-31,7*,-10*,i,60%*,i,78%*
Cc1cc(C)nc(SCc2nnc(SCC(=O)Nc3ccccc3C)n2Cc2ccco2)n1,-1.8,i,-8,i,i,i,x,x,x
Oc1ccc(Cl)cc1C(C#Cc1ccccc1)N1CCOCC1 (stereo unspecified),-0.26,i,-4,i,i,i,x,x,x
Cc1cccc(CN2CCN(C(=O)c3cccc4ccccc34)CC2)c1,-0.7,i,-9,i,i,i,i,i,i
CN(CCOc1ccccc1Cl)Cc1ccccc1,-0.62,i,-2,i,i,i,x,x,x
COc1ccc2c(C)cc(SCC(=O)Nc3nsc(-c4ccc(C)cc4)n3)nc2c1,-0.3,i,-22,i,-14*,i,48%*,i,i
CC(C)N(C(C)C)S(=O)(=O)c1ccc(N2CCc3ccccc3C2)nc1,2.1,i,-10,i,i,i,i,i,i
CC(C)(C)OC(=O)NCc1ccc(NC(=O)c2nc[nH]c2C(=O)NCCCNC(=O)c2[nH]cnc2C(=O)Nc2ccc(CNC(=O)OC(C)(C)C)cc2)cc1,x,x,x,x,x,i,x,x,x
O=c1c2c(c(-c3ccccc3)nn1Cc1ccccc1)CCCC2,2.8,i,0,i,i,i,i,i,28%*
O=c1c2ccccc2[nH]c(=S)n1CCCN1CCC(Cc2ccccc2)CC1,-1.2,i,-12,i,i,i,i,i,i
CC(C)C(NS(=O)(=O)c1cccc2nsnc12)C(=O)N1CCCCC1 (stereo unspecified),-0.57,i,-13,i,i,i,x,x,x
O=C(c1cc(COc2ccc(F)cc2F)on1)N1CCCC(c2ccccc2)C1 (stereo unspecified),0.3,i,-8,i,i,i,i,i,36%*
SMILES,Kir21 inh,KCNQ1 act,hERG protect,KCNQ1 block,KCNK9 block,KCNK3 block,KCNK9 inh conf,Kir21 sel,KCNK9 uninduced
Cc1ccc(C2=Nc3ccccc3SC(c3cccc([N+](=O)[O-])c3)C2)cc1 (stereo unspecified),1.5,i,-5,i,-13*,-13*,71%*,i,40%*
CC(C)(C)NCc1ccc(OCc2cccs2)cc1,-0.47,i,-5,i,i,i,x,x,x
COc1cccc(CN(C)CC(=O)Nc2cccc(S(N)(=O)=O)c2)c1OC,-1.8,i,2,i,i,i,x,x,x
CCOC(=O)C1CCN(C(=O)Cn2cnc3sc(C)c(S(=O)(=O)N4CCOCC4)c3c2=O)CC1,-2.5,i,-4,i,i,i,x,x,x
Clc1ccc(-c2nnc(Sc3nc4ccccc4o3)c3ccccc23)cc1,0.1,i,-9,i,i,i,i,i,i
CC(C)N(Cc1ccccc1)C(=O)CCc1ccccc1,-2.8,i,-6,i,i,i,i,i,i
COc1ccc(Br)cc1CNC(=O)C1CCCN(S(=O)(=O)N2CC(C)CC(C)C2)C1 (stereo unspecified),1.5,i,-8,i,-8.5*,i,i,i,i
CN1CCC(C(=O)N2CCCC(C(=O)c3ccc4c5c(cccc35)CC4)C2)CC1 (stereo unspecified),0.11,i,-7,i,i,i,x,x,x
O=C(Nc1nc(-c2cc(Cl)sc2Cl)cs1)c1ccccc1,0.93,i,-7,i,-9.5*,i,34%*,i,i
Cc1ccc(Cl)cc1N1CCN(Cc2nc3c(c(=O)[nH]c(=O)n3C)n2Cc2ccccc2F)CC1,0.06,i,-17,i,-8.8*,i,i,i,i
COC(=O)c1cc(CN2CCN(c3ccccc3)CC2)ccc1O,-0.45,i,-3,i,i,i,i,i,i
COc1ccccc1CNC(=O)[C@@H]1CCCN1S(=O)(=O)c1ccccc1F,1.3,i,-7,i,i,i,x,x,x
COC(=O)C1=C(C)N(Cc2ccccc2)C(=O)/C1=C\c1ccco1,-0.29,i,-6,i,i,i,x,x,x
O=C(NCc1ccccc1)C(c1ccco1)N(C(=O)c1ccccn1)c1ccc(F)cc1 (stereo unspecified),-0.9,i,-11,i,i,i,x,x,x
